Laboratory results taken from ChEMBL document CHEMBL4765238, “Structure-Based Discovery and Optimization of Benzo[ d]isoxazole Derivatives as Potent and Selective BET Inhibitors for Potential Treatment of Castration-Resistant Prostate Cancer (CRPC)” (J Med Chem, 2018).

Assays:
[1] = biological target: T1, Bromodomain-containing protein 4 (Homo sapiens, UniProt O60885); experiment: Inhibition of HYSGRGK(Ac)GGK(Ac)GLGK(Ac)GGAK(Ac)RHRK(Biotin)-OH binding to recombinant human His6-tagged BRD4 bromodomain 1 (N44 to E168 residues) expressed in Escherichia coli BL21 (DE3) cells measured after 2 hrs by Alphascreen assay
[2] = biological target: T1, Bromodomain-containing protein 4; experiment: Binding affinity to human recombinant His6-tagged BRD4 bromodomain 1 (N44 to E168 residues) expressed in Escherichia coli BL21 (DE3) cells assessed as change in melting temperature at 200 uM incubated for 30 mins by SYPRO orange dye based thermal shift assay
Method in brief: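 Thermal shift assay measuring change in melting temperature of each isolated bromodomain module in the presence of compound versus without.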

[3] = biological target: T1, Bromodomain-containing protein 4; experiment: Inhibition of BRD4 bromodomain 1 (unknown origin) by fluorescence polarization assay
LNCaP C4-2B = experiment: Antiproliferative activity against AR-positive human C4-2B cells assessed as reduction in cell viability incubated for 96 hrs by cell-titer glo assay; assay type: functional, cell-based
Method in brief: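 Prostate cancer cells treated across a concentration range; viability read by CellTiter-Glo luminescence; experiments in triplicate; IC50 derived from the dose–response curves.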

VCaP = experiment: cells; settings: Homo sapiens, 144 h, read-out: INH

Row | SMILES | IC50 [1] [µM] | ΔTm [2] [°C] | IC50 [3] [µM] | IC50 (LNCaP C4-2B) [µM] | inhibition at 33 µM (VCaP) [%]
1 | Cc1cc2onc(C)c2cc1NS(=O)(=O)c1cccc(Cl)c1Cl | 3.55 | 4 |  |  | 
2 | Cc1cc2onc(C)c2cc1NS(=O)(=O)c1ccccc1 | 4.96 | 2 |  |  | 
3 | COc1ccc(Br)cc1S(=O)(=O)Nc1cc2c(C)noc2cc1OCC(=O)NCCN1CCOCC1 | 2.27 | 4.8 |  |  | 
4 | Cc1noc2c(Br)cc(-c3nc4ccc(N5CCOCC5)cc4n3CC3CC3)cc12 | 2.36 | 6 |  |  | 
5 | Cc1cc2onc(C)c2cc1NS(=O)(=O)c1ccc([N+](=O)[O-])cc1 | > 20 | 0.5 |  |  | 
6 | Cc1noc2ccc(-c3nc4ccc(N5CCOCC5)cc4n3Cc3ccccc3)cc12 | 1.67 | 6 |  |  | 
7 | COc1cc2onc(C)c2cc1NS(=O)(=O)c1ccccc1Cl | 0.22 | 7.8 |  |  | 
8 | COCCn1c(-c2cc(Br)c3onc(C)c3c2)nc2ccc(N3CCOCC3)cc21 | > 20 | 4.5 |  |  | 
9 | CCCn1c(-c2ccc3onc(C)c3c2)nc2ccc(N3CCOCC3)cc21 | 1.37 | 6.5 |  |  | 
10 | COc1ccc(OC)c(S(=O)(=O)Nc2cc3c(C)noc3cc2C)c1 | 10.7 | 2 |  |  | 
11 | COC(=O)c1ccccc1S(=O)(=O)Nc1cc2c(C)noc2cc1C | 6.93 | 3 |  |  | 
12 | COc1cc2onc(C)c2cc1NS(=O)(=O)c1cc(Cl)ccc1Cl | 0.44 | 7.3 |  |  | 
13 | COc1ccc(Br)cc1S(=O)(=O)Nc1cc2c(C)noc2cc1OCC(=O)NCCNC(C)=O | 0.75 | 5.4 |  |  | 
14 | COc1ccc(Br)cc1S(=O)(=O)Nc1cc2c(C)noc2cc1C | 0.62 | 7.5 |  |  | 
15 | Cc1cc2onc(C)c2cc1NS(=O)(=O)c1c(Cl)cccc1Cl | > 20 | 1.1 |  |  | 
16 | CCOC(=O)C[C@@H]1N=C(c2ccc(Cl)cc2)c2cc(OC)ccc2-n2c(C)nnc21 |  |  | 0.631 |  | 
17 | Cc1cc2onc(C)c2cc1NS(=O)(=O)c1ccc(Cl)cc1 | > 20 | 1 |  |  | 
18 | Cc1noc2c(Br)cc(-c3nc4ccc(N5CCOC[C@@H]5C)cc4n3CC3CCCCC3)cc12 | 0.32 | 7.2 |  |  | 
19 | CCCn1c(-c2cc(Br)c3onc(C)c3c2)nc2ccc(N3CCOCC3)cc21 | 1.8 | 6.2 |  |  | 
20 | CCCCn1c(-c2cc(Br)c3onc(C)c3c2)nc2ccc(N3CCOCC3)cc21 | 0.52 | 7.2 |  |  | 
21 | CCC(C)n1c(-c2ccc3onc(C)c3c2)nc2ccc(N3CCOCC3)cc21 (stereo not drawn) | 3.62 | 4.8 |  |  | 
22 | COc1ccc(Br)cc1S(=O)(=O)Nc1cc2c(C)noc2cc1OCC(=O)O | 0.58 | 6.2 |  |  | 
23 | Cc1cc2onc(C)c2cc1NS(=O)(=O)c1ccccc1C(=O)O | 5.81 | 3.8 |  |  | 
24 | CNC(=O)c1ccc(N2C(=S)N(c3ccc(C#N)c(C(F)(F)F)c3)C(=O)C2(C)C)cc1F [ENZALUTAMIDE] |  |  |  | 18 | 50

Row | SMILES | IC50 [1] [µM] | ΔTm [2] [°C] | IC50 [3] [µM] | IC50 (LNCaP C4-2B) [µM] | inhibition at 33 µM (VCaP) [%]
25 | Cc1cc2onc(C)c2cc1NS(=O)(=O)c1cc(Cl)ccc1Cl | 2.35 | 5 |  |  | 
26 | COc1ccc(Br)cc1S(=O)(=O)Nc1cc2c(C)noc2cc1O | 0.23 | 9.2 |  |  | 
27 | Cc1cc2onc(C)c2cc1NS(=O)(=O)c1ccccc1Br | 1.84 | 4.4 |  |  | 
28 | CCCCS(=O)(=O)Nc1cc2c(C)noc2cc1C | 2.55 | 5 |  |  | 
29 | COc1cc2onc(C)c2cc1NS(=O)(=O)c1cc(C)ccc1OC | 0.47 | 7.8 |  |  | 
30 | CCCCn1c(-c2ccc3onc(C)c3c2)nc2ccc(N3CCOCC3)cc21 | 1.16 | 5.9 |  |  | 
31 | Cc1cc2onc(C)c2cc1NS(=O)(=O)C1CCCC1 | 3.05 | 5 |  |  | 
32 | CCOc1cc2onc(C)c2cc1NS(=O)(=O)c1cc(Br)ccc1OC | 0.15 | 9.2 |  |  | 
33 | CCS(=O)(=O)Nc1cc2c(C)noc2cc1C | 5.3 | 3 |  |  | 
34 | COc1ccccc1S(=O)(=O)Nc1cc2c(C)noc2cc1C | 0.83 | 6.6 |  |  | 
35 | Cc1cc2onc(C)c2cc1NS(=O)(=O)c1ccccc1Cl | 1.59 | 5.2 |  |  | 
36 | CCCOc1cc2onc(C)c2cc1NS(=O)(=O)c1cc(Br)ccc1OC | 0.42 | 6 |  |  | 
37 | Cc1noc2ccc(-c3nc4ccc(N5CCOCC5)cc4n3CC3CCCCC3)cc12 | 0.18 | 5.4 |  |  | 
38 | COc1ccc(S(=O)(=O)Nc2cc3c(C)noc3cc2C)cc1 | > 20 | 1.5 |  |  | 
39 | Cc1cc2onc(C)c2cc1NS(=O)(=O)c1ccc(F)cc1 | 9.82 | 2 |  |  | 
40 | CCCS(=O)(=O)Nc1cc2c(C)noc2cc1C | 2.47 | 4.5 |  |  | 
41 | COCCn1c(-c2ccc3onc(C)c3c2)nc2ccc(N3CCOCC3)cc21 | 4.42 | 5 |  |  | 
42 | Cc1noc2ccc(-c3nc4ccc(N5CCOCC5)cc4n3CC3CC3)cc12 | 1.41 | 6.5 |  |  | 
43 | COc1ccc(Cl)cc1S(=O)(=O)Nc1cc2c(C)noc2cc1C | 1.05 | 6.5 |  |  | 
44 | Cc1cc2onc(C)c2cc1NS(=O)(=O)C1CCCCC1 | 2.24 | 4.5 |  |  | 
45 | COc1cc2onc(C)c2cc1NS(=O)(=O)c1cc(Cl)ccc1OC | 0.16 | 8.7 |  |  | 
46 | CCNC(=O)COc1cc2onc(C)c2cc1NS(=O)(=O)c1cc(Br)ccc1OC | 1.6 | 5.1 |  |  | 
47 | COc1ccc(C)cc1S(=O)(=O)Nc1cc2c(C)noc2cc1C | 2.13 | 4.6 |  |  | 
